Experimental data reported in ChEMBL document CHEMBL4145481, “Synthesis and biological evaluation of novel bavachinin analogs as anticancer agents” (Eur J Med Chem, 2018).
pIC50: −log10 of the molar value.

Tests used:
[1] = tested on: A549; assay: Cytotoxicity against human A549 cells assessed as growth inhibition at 50 uM after 48 hrs by SRB assay relative to control; type: functional; conditions: A549, 48 h, read-out: GI
In short: (§1)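 SRB growth-inhibition run in RPMI-1640/10% FBS at 37°C, 5% CO₂. Cell lines were seeded (PC-3 7000, MCF-7 8000, A549 7500, HCT-116 7000/well) and attached 24 h. The treatment series included 50 μM, with 48 h exposure. Cells were cold-TCA fixed and stained with 0.4% SRB. Dye was solubilized in 10 mM Tris pH 10.4 and read at 540 nm against untreated control.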

[2] = tested on: PC-3; assay: Cytotoxicity against human PC3 cells assessed as growth inhibition at 50 uM after 48 hrs by SRB assay relative to control; type: functional; conditions: PC-3, 48 h, read-out: GI; in short: as §1
[3] = tested on: HCT-116; assay: Cytotoxicity against human HCT116 cells assessed as growth inhibition at 50 uM after 48 hrs by SRB assay relative to control; type: functional; conditions: HCT-116, 48 h, read-out: GI; in short: as §1
[4] = tested on: MCF7; assay: Cytotoxicity against human MCF7 cells assessed as growth inhibition at 50 uM after 48 hrs by SRB assay relative to control; type: functional; conditions: MCF7, 48 h, read-out: GI; in short: as §1
[5] = tested on: A549; assay: Cytotoxicity against human A549 cells assessed as growth inhibition after 48 hrs by SRB assay; type: functional, cell-based; conditions: A549, 48 h
In short: (§2)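 Cells were grown in RPMI-1640 with 10% FBS and penicillin/streptomycin at 37°C, 5% CO₂. Seeding was PC-3 7000, MCF-7 8000, A549 7500 and HCT-116 7000 cells/well, with 24 h attachment. Cells were exposed to 1, 5, 10, 30 and 50 μM for 48 h, with a 5-fluorouracil reference. Cells were TCA-fixed (1 h, 4°C) and stained with 0.4% SRB. Bound dye was dissolved in 10 mM Tris pH 10.4 and read at 540 nm. IC50 came from the concentration-response.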

[6] = tested on: PC-3; assay: Cytotoxicity against human PC3 cells assessed as growth inhibition after 48 hrs by SRB assay; type: functional, cell-based; conditions: PC-3, 48 h; in short: as §2
[7] = tested on: HCT-116; assay: Cytotoxicity against human HCT116 cells assessed as growth inhibition after 48 hrs by SRB assay; type: functional, cell-based; conditions: HCT-116, 48 h; in short: as §2
[8] = tested on: MCF7; assay: Cytotoxicity against human MCF7 cells assessed as growth inhibition after 48 hrs by SRB assay; type: functional, cell-based; conditions: MCF7, 48 h; in short: as §2

With COc1ccc([C@@H]2C/C(=N/OCc3cn(-c4cccc(CO)c4)nn3)c3cc(CC=C(C)C)c(OC)cc3O2)cc1 the inhibition of growth at 50 µM [1] was 43%, the inhibition of growth at 50 µM [2] was 34% and the inhibition of growth at 50 µM [3] was 27%. The inhibition of growth at 50 µM [4] was 42%.
C#CCO/N=C1/C[C@@H](c2ccc(OC)cc2)Oc2cc(OC)c(CC=C(C)C)cc21 gave an inhibition of growth at 50 µM [1] of 64%, an inhibition of growth at 50 µM [2] of 41% and an inhibition of growth at 50 µM [3] of 65%. The inhibition of growth at 50 µM [4] was 61%.
In the case of COc1cc2c(cc1CC=C(C)C)/C(=N/O)C[C@@H](c1ccc(O)cc1)O2, the inhibition of growth at 50 µM [1] was 80%, the inhibition of growth at 50 µM [2] was 81% and the inhibition of growth at 50 µM [3] was 99%. The inhibition of growth at 50 µM [4] was 93%, the pIC50 [5] was 4.94 and the pIC50 [6] was 4.50. The pIC50 [7] was 4.53 and the pIC50 [8] was 4.63.
CCCCOc1ccc([C@@H]2CC(=O)c3cc(CC=C(C)C)c(OC)cc3O2)cc1 was tested, and the inhibition of growth at 50 µM [1] was 37%, the inhibition of growth at 50 µM [2] was 48% and the inhibition of growth at 50 µM [3] was 60%. For the same molecule, the inhibition of growth at 50 µM [4] was 57%.
With CCOc1ccc([C@@H]2CC(=O)c3cc(CC=C(C)C)c(OC)cc3O2)cc1 the inhibition of growth at 50 µM [1] was 37%, the inhibition of growth at 50 µM [2] was 60% and the inhibition of growth at 50 µM [3] was 65%. The inhibition of growth at 50 µM [4] was 57%.
Work on COc1cc2c(cc1CC=C(C)C)C(=O)C[C@@H](c1ccc(Oc3ccc(F)cc3)cc1)O2 yielded an inhibition of growth at 50 µM [1] of 27%, an inhibition of growth at 50 µM [2] of 19% and an inhibition of growth at 50 µM [3] of 29%. It also gave an inhibition of growth at 50 µM [4] of 37%.
COc1ccc([C@@H]2C/C(=N/OCc3cn(-c4ccc(Cl)cc4C)nn3)c3cc(CC=C(C)C)c(OC)cc3O2)cc1 was tested, and the inhibition of growth at 50 µM [1] was 35%, the inhibition of growth at 50 µM [2] was 49% and the inhibition of growth at 50 µM [3] was 20%. For the same molecule, the inhibition of growth at 50 µM [4] was 37%.
COc1cc(O)c(C(=O)/C=C/c2ccc(O)cc2)cc1CC=C(C)C gave an inhibition of growth at 50 µM [1] of 68%, an inhibition of growth at 50 µM [2] of 44% and an inhibition of growth at 50 µM [3] of 63%. The inhibition of growth at 50 µM [4] was 73%.
Work on COc1cc2c(cc1CC=C(C)C)C(=O)C[C@@H](c1ccc(Oc3cccc([N+](=O)[O-])c3)cc1)O2 yielded an inhibition of growth at 50 µM [1] of 37%, an inhibition of growth at 50 µM [2] of 21% and an inhibition of growth at 50 µM [3] of 46%. It also gave an inhibition of growth at 50 µM [4] of 53%.
COc1ccc([C@@H]2C/C(=N/OCc3cn(-c4ccc(NC(=O)c5ccccc5)cc4)nn3)c3cc(CC=C(C)C)c(OC)cc3O2)cc1 gave an inhibition of growth at 50 µM [1] of 31%, an inhibition of growth at 50 µM [2] of 22% and an inhibition of growth at 50 µM [3] of 8%. It also gave an inhibition of growth at 50 µM [4] of 4%.
COc1ccc([C@@H]2CC(=O)c3cc(CC=C(C)C)c(OC)cc3O2)cc1 showed an inhibition of growth at 50 µM [1] of 45%, an inhibition of growth at 50 µM [2] of 58% and an inhibition of growth at 50 µM [3] of 68%. The inhibition of growth at 50 µM [4] was 65%.
In the case of COc1ccc([C@@H]2C/C(=N/O)c3cc(CC=C(C)C)c(OC)cc3O2)cc1, the inhibition of growth at 50 µM [1] was 66%, the inhibition of growth at 50 µM [2] was 45% and the inhibition of growth at 50 µM [3] was 47%. It also gave an inhibition of growth at 50 µM [4] of 63%.
Work on COc1ccc([C@@H]2C/C(=N/OCc3cn(-c4ccc(C(=O)c5ccccc5)cc4)nn3)c3cc(CC=C(C)C)c(OC)cc3O2)cc1 yielded an inhibition of growth at 50 µM [1] of 34%, an inhibition of growth at 50 µM [2] of 40% and an inhibition of growth at 50 µM [3] of 52%. For the same molecule, the inhibition of growth at 50 µM [4] was 41%.
Molecule COc1cc2c(cc1CC1OC1(C)C)C(=O)C[C@@H](c1ccc(O)cc1)O2 (some centres undefined) has an inhibition of growth at 50 µM [1] of 79%, an inhibition of growth at 50 µM [2] of 92% and an inhibition of growth at 50 µM [3] of 97%. It also gave an inhibition of growth at 50 µM [4] of 98%, a pIC50 [5] of 4.53 and a pIC50 [6] of 4.56. It also gave a pIC50 [7] of 4.54 and a pIC50 [8] of 4.51.
